Assays:
Mus musculus [1] = test: Toxicity in BALB/c mouse assessed as pathological changes in lung at 1000 mg/kg, po administered as single dose by hematoxylin-eosin staining method; assay type: organism-based; set-up: dose 1000 mg/kg, route oral; settings: in vivo
Procedure, shortened: (§1)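 BALB/c mice, 16 in total (8 male, 8 female). DMAMCL was given by gavage as an aqueous solution, either 1000 mg/kg once or 500 mg/kg every day for seven doses. Controls were untreated and water-vehicle mice. Mice were killed 1 week after dosing. Heart, liver, spleen, lung and kidney were fixed in 10% neutral-buffered formalin, paraffin-embedded, cut into 3 μm sections, H&E-stained and examined microscopically for gross morphology.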

Mus musculus [2] = test: Volume of distribution in mouse at 150 mg/kg, po; assay type: ADME, organism-based; set-up: dose 150 mg/kg, route oral; settings: in vivo
Procedure, shortened: (§2)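 Male Kunming mice (20 2 g) were fasted 12 h with water available. An aqueous solution was dosed po (150 mg/kg) or iv (100 mg/kg), n = 5 per route. Blood was drawn from the orbital veins at set times to measure DMAMCL and released MCL. Parameters come from a noncompartmental model and are given as mean with SD.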

Mus musculus [3] = test: Toxicity in BALB/c mouse assessed as pathological changes in liver at 500 mg/kg, po administered every day for 7 days by hematoxylin-eosin staining method; settings: in vivo, 168 h
[4] = AUC (0 to infinity) in mouse at 150 mg/kg, po; assay type: ADME, organism-based; set-up: dose 150 mg/kg, route oral, time infinity; settings: plasma
Procedure, shortened: (§3)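 Male Kunming mice (20 2 g), fasted 12 h before dosing with water available, given DMAMCL as an aqueous solution po (n = 5). Blood was drawn from the orbital veins at set times. Plasma DMAMCL and MCL were followed, and parameters came from noncompartmental analysis.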

[5] = Drug degradation in HEPES buffer at pH 7.4 assessed as release of MCL; assay type: physicochemical
Procedure, shortened: (§4)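 A 20 μL aliquot of prodrug solution was added to 980 μL HEPES buffer (pH 7.4, or below 5.0) and incubated at 37 °C. Samples were withdrawn over time, and prodrug and released parent were quantified by HPLC (mean, SD, n = 4).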

Mus musculus [6] = test: Toxicity in BALB/c mouse assessed as pathological changes in kidney at 1000 mg/kg, po administered as single dose by hematoxylin-eosin staining method; assay type: organism-based; set-up: dose 1000 mg/kg, route oral; settings: in vivo
Procedure, shortened: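 BALB/c mice (16 in total, 8 male/8 female) were given aqueous DMAMCL by gavage as a single 1000 mg/kg dose or 500 mg/kg daily for seven doses. Water-only and untreated mice served as controls. One week later, tissues were fixed in 10% neutral-buffered formalin, embedded in paraffin, cut into 3 μm sections, stained with H&E and examined microscopically.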

[7] = Antitumor activity against mixed-lineage human leukemia cells xenografted in NOD/SCID mouse assessed as reduction of CD45+CD33+ cells in bone marrow at 100 mg/kg, po qd administered every other day total of seven doses starting from 8 weeks post grafting measured on day 35 (reference value: 9.8 %); assay type: functional, Leukemia cell; set-up: scale not given: the % may be the effect or the level left
Plasma = test: Drug metabolism in mouse plasma assessed as release of MCL; assay type: ADME, cell-free
Procedure, shortened: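 A 20 μL aliquot of prodrug solution was added to 980 μL blank mouse plasma and incubated at 37 °C. Prodrug and released parent drug concentrations were measured over time by HPLC (mean, SD, n = 4).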

Mus musculus [8] = test: Toxicity in BALB/c mouse assessed as pathological changes in spleen at 500 mg/kg, po administered every day for 7 days by hematoxylin-eosin staining method; settings: in vivo, 168 h
[9] = AUC (0 to infinity) in mouse at 100 mg/kg, iv; assay type: ADME, organism-based; set-up: time infinity, dose 100 mg/kg, route intravenous; settings: plasma
Procedure, shortened: (§5)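 Male Kunming mice (20 2 g), fasted 12 h before dosing with water available, given DMAMCL as an aqueous solution iv (n = 5). Blood was drawn from the orbital veins at set times. DMAMCL and MCL in plasma were measured, and parameters were derived by a noncompartmental model.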

[10] = Tmax in mouse at 150 mg/kg, po; assay type: ADME, organism-based; set-up: dose 150 mg/kg, route oral; settings: in vivo; procedure, shortened: as §3
[11] = Cmax in mouse at 100 mg/kg, iv; assay type: ADME, organism-based; set-up: dose 100 mg/kg, route intravenous; settings: in vivo; procedure, shortened: as §5
[12] = AUC (0 to t) in mouse at 100 mg/kg, iv; assay type: ADME, organism-based; set-up: dose 100 mg/kg, route intravenous; settings: plasma; procedure, shortened: as §5
Mus musculus [13] = test: Toxicity in BALB/c mouse assessed as pathological changes in spleen at 1000 mg/kg, po administered as single dose by hematoxylin-eosin staining method; assay type: organism-based; set-up: dose 1000 mg/kg, route oral; settings: in vivo; procedure, shortened: as §1
[14] = Drug degradation in HEPES buffer at pH <5 assessed as release of MCL; assay type: physicochemical; procedure, shortened: as §4
[15] = Half life in mouse at 150 mg/kg, po; assay type: ADME, organism-based; set-up: dose 150 mg/kg, route oral; settings: in vivo; procedure, shortened: as §3
[16] = Cytotoxicity against human leukemia stem/progenitor cells assessed as viable CD34+ cells at 5 uM after 18 hrs by annexin-V labeling-based flow cytometry; assay type: functional, CD34+ cell
Procedure, shortened: (§6)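 Primary leukemia cells from AML patient blood were treated for 18 h in serum-free IMDM, then stained with CD34-APC and CD38-PECy7 for 30 min. After washing in cold PBS, cells were labelled with Annexin-V–FITC/PI for 15 min at room temperature and read by flow cytometry. Viability of total and CD34⁺ cells was normalized to untreated controls (mean, SD).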

[17] = Toxicity in po dosed BALB/c mouse administered every day for 7 days; settings: in vivo
[18] = Mean retention time (0 to infinity) in mouse at 100 mg/kg, iv; assay type: ADME, organism-based; set-up: dose 100 mg/kg, route intravenous; settings: in vivo; procedure, shortened: as §5
[19] = Volume of distribution in mouse at 100 mg/kg, iv; assay type: ADME, organism-based; set-up: dose 100 mg/kg, route intravenous; settings: in vivo; procedure, shortened: as §2
[20] = Antitumor activity against human leukemia stem/progenitor cells xenografted in NOD/SCID mouse assessed as survival time at 100 mg/kg, po qd administered every other day total of seven doses starting from 8 weeks post grafting (reference value: 43 days); assay type: functional
Procedure, shortened: (§7)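 NOD/SCID mice were sublethally irradiated (280cGay), then 6−10 h later given primary AML M5 patient cells via tail vein in PBS. From 8 weeks postinoculation, aqueous solution was given orally at 100 mg/kg every other day for seven doses. Survival was followed, Kaplan−Meier, n = 6 per treated group and n = 7 untreated controls. Survivors at day 85 had bone marrow analysed for human CD45⁺CD33⁺ cells.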

[21] = Antitumor activity against human leukemia stem/progenitor cells xenografted in NOD/SCID mouse assessed as survival rate at 100 mg/kg, po qd administered every other day total of seven doses starting from 8 weeks post grafting measured on day 85; assay type: functional; procedure, shortened: as §7
[22] = Cytotoxicity against human leukemia stem/progenitor cells assessed as cell viability at 5 uM after 18 hrs by annexin-V labeling-based flow cytometry; assay type: functional; settings: in the assay text read “leukemia cells” for “leukemia stem/progenitor cells”, read-out: Activity; procedure, shortened: as §6
[23] = Mean retention time (0 to infinity) in mouse at 150 mg/kg, po; assay type: ADME, organism-based; set-up: dose 150 mg/kg, route oral; settings: in vivo; procedure, shortened: as §3
[24] = Antitumor activity against mixed-lineage human leukemia cells xenografted in NOD/SCID mouse assessed as inhibition of cancer cell engrafting at 100 mg/kg, po qd administered every other day total of seven doses starting from 8 weeks post grafting measured on day 35; assay type: functional
[25] = Mean retention time (0 to t) in mouse at 100 mg/kg, iv; assay type: ADME, organism-based; set-up: dose 100 mg/kg, route intravenous; settings: in vivo; procedure, shortened: as §5
[26] = Cytotoxicity against human leukemia cells assessed as cell viability at 10 uM after 18 hrs by annexin-V labeling-based flow cytometry
Mus musculus [27] = test: Toxicity in BALB/c mouse assessed as pathological changes in kidney at 500 mg/kg, po administered every day for 7 days by hematoxylin-eosin staining method; settings: in vivo, 168 h

Structure (SMILES): CC1=C2CC[C@@](C)(O)[C@@H]2[C@H]2OC(=O)[C@@H](CN(C)C)[C@@H]2CC1.Cl [DIMETHYLAMINOMICHELIOLIDE HYDROCHLORIDE]
- Activity (Mus musculus [1]): Non-toxic
- Vd (Mus musculus [2]): 47.38 L/kg
- Activity (Mus musculus [3]): Non-toxic
- AUC(0-inf) [4]: 50300 ng·h/mL
- Drug degradation [5]: Active
- Activity (Mus musculus [6]): Non-toxic
- Activity [7]: 0.14%
- Drug metabolism (Plasma): Active
- Activity (Mus musculus [8]): Non-toxic
- AUC(0-inf) [9]: 44800 ng·h/mL
- Tmax [10]: 0.19 h
- Cmax [11]: 92.9 µg/mL
- AUC(0-t) [12]: 43900 ng·h/mL
- Activity (Mus musculus [13]): Non-toxic
- Drug degradation [14]: Not Active
- half-life [15]: 9.82 h
- Activity [16]: 72.9%
- MTD at 168 h [17]: 500 mg/kg
- MRT inf [18]: 3.52 h
- Vd [19]: 88.2 L/kg
- Survival [20]: 63 days
- survival at 100 mg/kg [21]: 33%
- viability at 5 µM [22]: 77.6%
- MRT inf [23]: 9.85 h
- inhibition in vivo at 100 mg/kg [24]: 98.6%
- MRT last [25]: 1.51 h
- viability at 10 µM [26]: 64.9%
- Activity (Mus musculus [27]): Non-toxic

— ChEMBL document CHEMBL2202986, “Guaianolide sesquiterpene lactones, a source to discover agents that selectively inhibit acute myelogenous leukemia stem and progenitor cells” (J Med Chem, 2012)
